This is a sample that favours compounds with a hit; in the whole collection about 5.1% have one here.
STAT3 act-1: increases IL-6 driven STAT3 reporter signal | U3A cells, IL-6 STAT3-luciferase reporter, luminescence; 100% = signal with IL-6 EC80 alone | activation (% of control), % at 5.6 µM | hit rate 0.91% among 190,000;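 active = activation above the screen-wide mean of compound activation plus 3 SD, cut at about 130% in these data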
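Material: STAT1-lacking human U3A cells, STAT3 luciferase reporter | Benchmarks: IL-6-only wells as 100% reference | Probe or stimulus: IL-6 (33 ng/mL) | Timing: Compound 1 h, then IL-6 6 h at 37 °C | Detection: Luminescence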
STAT1 inh: inhibitors of IFN-gamma induced STAT1 signaling | NIH 3T3 STAT1-luciferase reporter, luminescence | hit rate 0.35% among 200,000 | AID 920 | inhibition, % at 5.5 µM;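 active = inhibition above a set limit, the mean inhibition across all tested compounds plus 3 SD, cut at about 34% in these data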
STAT1 act-1: STAT1 signaling activation | NIH 3T3 STAT1-luciferase reporter, IFN-gamma, luminescence; 100% = IFN-gamma alone, no compound | activation (% of control), % at 5.5 µM | hit rate 2.6% among 200,000 | AID 932;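 active = activation above the screen-wide mean activation plus 3 SD, cut at about 130% in these data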
NF-kB neuron act: NF-kB expression increase, human neuronal cells. NF-kB reporter expression; active compounds read high. fold change at 12.5 µM. hit rate 1.6% among 190,000; in the data active = fold change above about 3.3
STAT3 inh: reduces IL-6 driven STAT3 reporter signal | inhibition, % at 5.5 µM | AID 862 | U3A cells, IL-6 STAT3-luciferase reporter, luminescence; host cell line lacks STAT1 | hit rate 0.89% among 190,000;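 active = inhibition above the mean inhibition across all screened compounds plus 3 SD, cut at about 44% in these data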
APP 5'UTR act: activates APP 5'UTR luciferase reporter; SH-SY5Y APP 5'UTR luciferase reporter, luminescence; zero percent = DMSO vehicle wells; activation, % at 2 µM; hit rate 1% among 190,000;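 active = activation above a set limit, based on mean plus 3 SD of controls, cut at about 140% in these data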
STAT3 act-2: STAT3 activation, confirmation assay. shares compounds with STAT3 act-1. U3A STAT3-luciferase reporter, IL-6 potentiation, luminescence; U3A cells lack STAT1; 100 means same as IL-6 alone. potentiation (% of control), % at 5.7 µM. hit rate 64% among 1,200;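 active = percent activation of the STAT3 luciferase reporter above a set limit taken from the earlier primary screen, cut at about 130% in these data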
NFkB act 2: counter-screen for STAT3 activators: NF-kappaB activation. AID 1309. activation (% of control), % at 5.7 µM. shares compounds with STAT3 act-1. human cells, NF-kappaB reporter activation. hit rate 11% among 1,200; in the data active = activation above about 120%;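 also: reporter induced by TNF-alpha stimulation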
STAT1 act-2: STAT1 activation in STAT3 activator counter-screen. shares compounds with STAT3 act-1. NIH 3T3 STAT1-luciferase reporter, IFN-gamma, luminescence. activation (% of control), % at 5.7 µM. hit rate 13% among 1,200;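 active = activation above the solvent-only control well mean plus 3 SD, set per screening run, cut at about 120% in these data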
Each line names hits and unclear results; the compound was inactive in the other large screens (follow-up assays come after a bar, where shown).

CC(=O)N1CCc2cc(C(=O)CN3CCC(C)CC3)ccc21	none (no result: APP 5'UTR act)
Clc1ccc2c(NCc3ccccn3)ncnc2c1	STAT3 act-1 140.2 | STAT3 act-2 136.6 | NFkB act 2 inactive | STAT1 act-2 inactive
NC(=O)C1CNc2ccccc2O1 (stereo unspecified)	STAT3 act-1 156 | STAT3 act-2 148 | NFkB act 2 inactive | STAT1 act-2 inactive
Nc1[nH]nc2nc(N3CCCC3)nc(-c3ccccc3)c12	none
O=S(=O)(Nc1nc2ccccc2s1)c1ccc(Cl)s1	STAT3 act-1 138 | STAT3 act-2 inactive | NFkB act 2 inactive | STAT1 act-2 inactive
CCCCC(=O)Nc1ncc([N+](=O)[O-])s1	none
O=C(Cc1cccs1)N/N=C\c1ccc(O)cc1	STAT3 act-1 142.3 | STAT3 act-2 inactive | NFkB act 2 122.6 | STAT1 act-2 150.7
CCOc1ccccc1NC1=C(Cl)C(=O)N(c2ccccc2)C1=O	none
O=C1CC(NNc2ccccc2)C(=O)N1c1ccc(N2CCCCC2)cc1 (stereo unspecified)	none
S=C(N/N=C1\CCc2ccccc21)NC1CCCCC1	STAT3 act-1 136.6 | STAT3 act-2 164.1 | NFkB act 2 135.1 | STAT1 act-2 122.1
CC(C)Cc1cc(C(=O)Nc2cc(Cl)ccc2Cl)no1	STAT3 act-1 138 | STAT3 act-2 137 | NFkB act 2 inactive | STAT1 act-2 inactive
Cc1nc2cc(-c3ccc(Cl)cc3)nn2c(NCCN(C)C)c1C	STAT3 act-1 150.7 | STAT3 act-2 183.2 | NFkB act 2 inactive | STAT1 act-2 120.5
O=C(NCc1ccccc1)c1cccc(COc2ccccc2Cl)c1	none
COc1ccc(C(=O)c2cc([N+](=O)[O-])ccc2N2CCOCC2)cc1	STAT3 act-1 163.3, NF-kB neuron act 3.37 | STAT3 act-2 inactive | NFkB act 2 171.7 | STAT1 act-2 141.1
O=C(Nc1cccc(NC(=O)c2ccc3c(c2)OCO3)c1)c1ccccc1	none
Cc1ccccc1N1CCN(Cc2c[nH]c3ccccc23)CC1	STAT3 act-1 143 | STAT3 act-2 137 | NFkB act 2 inactive | STAT1 act-2 inactive
CC1=NOC(=O)/C1=C\c1ccc(-c2ccc(Br)cc2)o1	STAT3 act-1 136 | STAT3 act-2 inactive | NFkB act 2 inactive | STAT1 act-2 inactive
CCNc1nc(NC(C)C)nc(Oc2ccc(=O)n(C)n2)n1	none
O=C(COC(=O)c1ccc(Cl)c(S(=O)(=O)N2CCc3ccccc3C2)c1)Nc1ncc(Cl)cc1Cl	none
O=C(Nc1nc2c(s1)CN(Cc1ccccc1)CC2)C1CCC1	none
O=C(Cc1ccccc1)Nn1c(O)c(/C=C2\C=Nc3ccccc32)sc1=S	STAT3 act-1 170 | STAT3 act-2 inactive | NFkB act 2 inactive | STAT1 act-2 inactive
FC(F)(F)c1cc(Oc2ccccc2Cl)nc(-c2ccccn2)n1	none
O=C(N/N=C/c1ccc(O)cc1O)/C(=C/c1ccccc1)CCO	none
Cc1sc2nc(N)sc2c1C	STAT3 act-1 162 | STAT3 act-2 147 | NFkB act 2 inactive | STAT1 act-2 inactive
O=c1cc(O)c2ccccc2n1Cc1ccccc1F	STAT3 act-1 138 | STAT3 act-2 inactive | NFkB act 2 inactive | STAT1 act-2 inactive
Cc1cc(-c2nc3c4c5c(sc4[nH]c(=O)n3n2)CCC5)c(C)o1	STAT3 act-1 151.3 | STAT3 act-2 134.3 | NFkB act 2 inactive | STAT1 act-2 inactive
COc1cc(=O)n(C)c2c(OCC3OC(C)(C)OC3(C)C)cccc12 (stereo unspecified)	none
COc1cccc(CC2(CO)CCCN(Cc3c(C)cc(C)cc3-n3cccn3)C2)c1 (stereo unspecified)	none
Cc1ccc(NC2=NCC(=O)N2Cc2cccs2)cc1C	none
COc1cccc(OC)c1C(=O)Nc1ccc2c(c1)OCCO2	none
O=C(CCc1nnc(Cc2ccc3c(c2)OCO3)o1)NCc1nc2ccccc2s1	STAT3 act-1 149 | STAT3 act-2 142 | NFkB act 2 inactive | STAT1 act-2 inactive
CCOc1ccc(NC(=O)CN(C)CC(=O)Nc2cc(Cl)ccc2C#N)cc1OCC	STAT3 act-1 154 | STAT3 act-2 inactive | NFkB act 2 inactive | STAT1 act-2 inactive
Cc1ccc(C(=O)Nc2ccc(Cl)cc2C)c(Cl)c1	none
CCOC(=O)COC(=O)c1ccc(O)cc1	none
CCOC(=O)C(C)n1nc(/C=C/c2ccc(OC)cc2)ccc1=O (stereo unspecified)	none
Cc1cccc(-c2nnn3c2nc(NCCc2ccc(S(N)(=O)=O)cc2)c2ccccc23)c1	STAT3 act-1 145 | STAT3 act-2 155 | NFkB act 2 inactive | STAT1 act-2 inactive
Cc1cc(C)n(CC(=O)O)c(=O)c1[N+](=O)[O-]	none
O=C(CN1C(=O)/C(=C/c2c(F)cccc2Cl)Oc2ccccc21)NCc1ccco1	STAT3 act-1 153.9 | STAT3 act-2 187.3 | NFkB act 2 inactive | STAT1 act-2 inactive
Cc1[nH]nc(Sc2ccccn2)c1[N+](=O)[O-]	none
Clc1ccccc1-c1ccc(/C=N/Nc2nncc(-c3ccccc3)n2)o1	STAT3 act-1 162.9 | STAT3 act-2 154.3 | NFkB act 2 inactive | STAT1 act-2 inactive
Cc1cccc(C)c1NC(=O)CN(C)CC(=O)Nc1cc(Cl)ccc1C#N	STAT3 act-1 138 | STAT3 act-2 inactive | NFkB act 2 inactive | STAT1 act-2 inactive
CCOc1ccc(C(=O)c2cc([N+](=O)[O-])ccc2N2CCOCC2)cc1	STAT3 act-1 166.0, NF-kB neuron act 3.62 | STAT3 act-2 inactive | NFkB act 2 164.8 | STAT1 act-2 131.6
O=C1Cc2ccccc2C(=O)N1CCc1ccccc1	STAT3 act-1 155.0 | STAT3 act-2 136.4 | NFkB act 2 inactive | STAT1 act-2 inactive
COc1cccc(-c2cc(C(F)(F)F)n3nc(N)nc3n2)c1	none

Screens from PubChem BioAssay.
